FGF22 binding: shifts melting point of recombinant human FGF22. recombinant FGF22 thermal shift, SYPRO orange fluorescence; percent of sucrose octasulfate shift, DMSO zero. activity (Tm shift, normalised), % at 9.99 µM. AID 651658. 340,000 compounds, 1.5% hits;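 active = mean Tm shift, scaled 0 neutral to 100 positive control, at about 1.3% or above, every replicate too, limit read from the data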
Target sequence (Q9HCT0 whole entry, looked up): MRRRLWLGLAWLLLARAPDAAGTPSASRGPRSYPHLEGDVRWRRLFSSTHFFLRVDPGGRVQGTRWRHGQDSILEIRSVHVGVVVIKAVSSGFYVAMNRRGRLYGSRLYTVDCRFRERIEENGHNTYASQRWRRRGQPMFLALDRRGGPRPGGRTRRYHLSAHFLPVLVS
PGC1a acetyl inh: PGC1a acetylation modulation, inhibitor mode. U2OS PGC1a acetylation, AlphaScreen anti-acetyl-lysine; with virally co-expressed GCN5 acetyltransferase. inhibition, % at 15.6 µM. 350,000 compounds, 0.17% hits;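 active = every replicate shows inhibition of at least 40%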
rRNA inh HTS: selective bacterial rRNA inhibition in E. coli. E. coli WT GFP vs humanized-ribosome RFP mutants, fluorescence, 24 h; hits give low values; DMSO median 0, no signal -100. GFP signal change (wild-type ribosome), % (no concentration beside the values). 350,000 compounds, 1.6% hits;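 active = significant combined selectivity score with lowered wild-type GFP, culture density cut under 30%, mutant RFP and density less affected; inactive = any of these conditions unmet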
Cneo AK release: Cryptococcus neoformans lysis via adenylate kinase release. C. neoformans lysis, adenylate kinase release luminescence, 4 h; normalised: neutral wells 0, clomiphene wells 100. 360,000 compounds, 0.2% hits. lysis activity, % at 15 µM;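 active = mean lysis activity across replicates of at least 80%, whatever share of replicates individually reach that level; inactive = mean lysis activity below 80%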
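Material: C. neoformans cells | Amount: Yeast cell density of 5 × 10^6 cells/mL | Medium: Fresh YPD growth medium | Dosing: Single dose | Times: Static 4 h at 37 °C with compound, 1 h detection | Detection: AK luminescence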
ERAP1 HTS inh: ERAP1 (human) enzyme inhibition | Q9NZ08 | recombinant ERAP1, Leu-AMC fluorescence, 60 min | inhibition, % at 10.7 µM | 340,000 compounds, 0.15% hits | AID 652197;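 active = mean replicate inhibition of at least 30%, or all replicates individually reaching that 30% level; inactive = mean below 30% and not every replicate reaching it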
HIV Env fusion: HIV envelope-mediated fusion inhibition. HeLa-JRFL Env/CEM21 cell fusion, luciferase. 360,000 compounds, 1.1% hits. inhibition, % at 12.3 µM;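 active = mean replicate inhibition score of at least 50 and every replicate individually at or above 50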
Hits are given with their value; . = inactive; ? = inconclusive; / = not tested or not shown; [ ] = another dose, or the depositor's remark. Sampled rows, rich in hits. Any-hit rate of the full collection: about 3.5%.

SMILES	FGF22 binding	PGC1a acetyl inh	rRNA inh HTS	Cneo AK release	ERAP1 HTS inh	HIV Env fusion
O=C(c1c(F)cccc1F)N1CCC(O)(c2ccc(F)cc2)CC1	.	.	.	.	.	.
COc1ccc(/C=N/NC(=O)CNc2ccc(Br)cc2)c(C(=O)O)c1OC	44.0	.	.	.	.	.
CO[C@H]1CC[C@@H]2CCOc3c(C#N)cccc3C(=O)N(C)C[C@@H](OC)[C@@H](C)C(=O)N(C)C[C@@H]1O2	.	/	.	85	.	.
Cc1cc(C)cc(-n2ncc3c2CCCC3NC(=O)CCCn2cncn2)c1 (stereo not given)	.	/	.	.	.	.
COc1ccc2cc3cc(C(=O)NCCc4ccc(OC)c(OC)c4)oc3nc2c1	/	.	/	.	/	68
Nc1ccccc1Sc1ccccc1[N+](=O)[O-]	/	/	/	/	/	.
Cc1ccc(NC(=O)Cc2noc3ccccc23)nc1	.	/	.	/	.	.
Cc1ccc(S(=O)(=O)NCC(=O)NCC(=O)OCC(=O)NC(=O)NC(C)(C)C)cc1C	43.0	.	.	/	.	.
COC(=O)C(Cc1csc2ccc(Cl)cc12)NC(=O)c1ccc(Cl)cc1 (stereo not given)	.	/	-16.4	/	.	.
Cc1occc1C(=O)Nc1c(F)c(F)c(F)c(F)c1F	/	.	/	.	/	.
Cc1noc(C)c1C(=O)N(C)Cc1ccccc1	.	/	.	/	.	.
C=C1C(=O)[C@]23C[C@H]1CC[C@H]2[C@]1(C)[C@@H](OC(C)=O)CC[C@@](C)(C(=O)OC)[C@H]1C[C@@H]3OC(C)=O	.	94	.	.	.	.
Cc1cc(C(=O)CSc2nc(N)cc(=O)[nH]2)c(C)n1CCc1ccc(F)cc1	/	.	/	/	/	/
COC(=O)Nc1ccc(S(=O)(=O)N2CCCC(C(=O)NC3CCS(=O)(=O)C3)C2)cc1 (stereo not given)	/	/	/	.	/	.
O=C(NCC(F)(F)F)[C@H]1[C@H](CO)[C@H]2Cn3c(cccc3=O)[C@H]2N1C(=O)C1CCCC1	.	/	.	.	.	/
C[C@H]1CCCCO[C@@H](CN(C)Cc2ccc3c(c2)OCO3)[C@@H](C)CN([C@@H](C)CO)C(=O)c2cc(NC(=O)Nc3ccc4c(c3)OCO4)ccc2O1	.	.	.	.	.	84[16.7 µM]
c1ccc(-c2nnsc2-c2ccccc2)cc1	.	.	.	.	.	.
CCOc1ccc(/C=C2\SC(=S)N(CCC(=O)O)C2=O)cc1	/	.	-27.4	/	.	?
CNC(=O)C[C@@H]1CC[C@@H]2[C@@H](COc3ccc(NC(=O)c4cscn4)cc3C(=O)N2C)O1	.	.	.	.	/	.
Cc1ccc(CS(=O)Cc2ccc(C(=O)NCCc3ccccc3)o2)cc1 (stereo not given)	.	.	-22	.	.	.
Cc1cc(CNC(=O)COc2cc(F)ccc2[N+](=O)[O-])c2ccccc2n1	.	.	.	.	.	.
COc1ccc(NC(=S)NNC(=O)CNc2ccc(Cl)cc2)cc1	1.4	/	.	/	.	.
CCOC(=O)C1=C(C)NC(=O)NC1/C=C\c1ccccc1 (stereo not given)	.	.	.	.	.	.
O=C(Nc1ccc(NC(=O)c2ccco2)nc1)c1ccco1	.	/	.	/	.	.
O=C(O)c1cc(/C=C/c2ccc(N3CCOCC3)cc2)nc2ccccc12	.	/	-25.0	/	.	.
SMILES	FGF22 binding	PGC1a acetyl inh	rRNA inh HTS	Cneo AK release	ERAP1 HTS inh	HIV Env fusion
CC(C)C#Cc1ccc([C@@H]2[C@@H](CO)N3C(=O)CN(C(=O)NC4CCCC4)C[C@H]23)cc1	.	.	.	/	.	/
CC(NC(=O)C(=O)NCc1cccs1)c1ccccc1 (stereo not given)	.	.	.	.	.	.
O=C(C[n+]1ccccc1)Nc1ccccc1	.	.	.	.	.	.
CN1CCN(C(=O)C[C@H]2CC[C@@H]3[C@H](COC[C@@H](O)CN3C(=O)Nc3ccc(Cl)cc3)O2)CC1	.	.	-27	.	.	/
O=C(c1ccccc1)N1N=C(C(F)(F)F)CC1(O)c1ccccc1O (stereo not given)	.	.	.	.	.	57.7
CCOC(=O)c1[nH]c2ccc(Br)cc2c1NC(=O)CCN1CCOCC1	.	.	.	.	34	.
O=S1(=O)c2ccc(Br)cc2OC2CCCN1C2 (stereo not given)	.	/	.	/	.	.
Cc1ccccc1C(=O)c1c[nH]c(C(N)=O)c1	/	.	/	.	/	/
CC(C)C#Cc1ccc([C@@H]2[C@H](CO)N3C(=O)CN(C(=O)NC4CCCC4)C[C@@H]23)cc1	.	107	.	/	.	/
COc1ccc(C(=O)N/N=C\c2ccoc2)cc1	.	/	.	.	.	.
COc1ccc(CC(=O)NNC(=O)c2ccccc2)cc1OC	.	.	.	.	.	/
Fc1ccc(/C=N/Nc2ccccn2)cc1	44	/	/	/	.	.
COCC(=O)Nc1ccc2c(c1)C(=O)N(C)C[C@H](OC)[C@@H](C)CN(Cc1ccccc1F)[C@H](C)CO2	.	.	.	.	.	/
O=C(c1cccc(S(=O)(=O)NCc2ccccc2)c1)N1CCN(Cc2ccccc2)CC1	/	.	/	.	/	/
C=CCOc1c(Br)cc(/C=C2/NC(=S)N(C(C)=O)C2=O)cc1OC	.	/	.	/	.	.
CC(C)C[C@H](NC(=O)c1nc[nH]c1C(=O)N[C@@H](CC(C)C)C(=O)OC(C)(C)C)C(=O)OC(C)(C)C	.	/	.	.	.	69.9
COc1cccc(N2CCN(c3ncnc4c3[nH]c3ccc(F)cc34)CC2C)c1 (stereo not given)	/	77	/	.	/	/
COc1ccc(C(=O)C2CCCN(C(=O)c3noc4c3CCCC4)C2)cc1F (stereo not given)	.	.	-25.3	.	.	.
COCC(C)n1c(SCc2cc(=O)n3cc(C)ccc3n2)nc2ccccc2c1=O (stereo not given)	.	.	-27	.	.	.
Cc1ccc(/C=N/NC(=O)c2c(-c3ccccc3)noc2C)o1	.	/	/	/	.	.
COc1ccc(-c2cn[nH]c2N)c(OC)c1	/	.	/	.	/	81.2
COc1cccc(-c2noc(C3CCCN(S(=O)(=O)c4cccc(Cl)c4C)C3)n2)c1 (stereo not given)	/	.	/	.	/	112.3
CCN(CC)CCOC(=O)/C=C/c1ccccc1	.	/	.	/	.	.
COc1cc(/C=C/C(=O)OCC(=O)N2CCC(C)CC2)ccc1O	.	.	.	.	.	/
C[C@H](CO)N1C[C@H](C)[C@H](CN(C)CC2CCCCC2)Oc2ccc(NC(=O)C3CC3)cc2C1=O	.	.	.	.	.	.

Screening data deposited in PubChem BioAssay by Broad Institute.
